Source: ChEMBL document CHEMBL5303300, “EUbOPEN Chemogenomics Library - Multiplex” (2023)
Several values for one entry are separate records, joined by “and”; a condition that tells them apart may be missing. Equal values may be shown once.

Tested on: U2OS
Test: Multiplex assay against U2OS
Assay type: toxicity, cell-based
Conditions: human, number of replicates 2
Procedure, shortened: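 Phenotypes for tubulin, mitochondrial mass and membrane permeability are expressed as per cents of healthy-nucleus cells. Cells were stained live at seeding with Hoechst33342, BioTracker Green Microtubule Cytoskeleton Dye, MitoTracker Red and Annexin V Alexa Fluor 680, then imaged after compound addition on a CQ1 microscope at 37°C and 5% CO2. Machine-learning gating in CellPathfinder separated Hoechst high-intensity objects from normal cells, divided normal cells by nuclear state (healthy, pyknosed, fragmented) and divided pyknosed cells into mitotic or apoptotic.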

[1] = 12 h, 1 µM, compound concentration 1 uM
[2] = 12 h, 10 µM, compound concentration 10 uM
[3] = 24 h, 1 µM, compound concentration 1 uM
[4] = 24 h, 10 µM, compound concentration 10 uM
[5] = 48 h, 1 µM, compound concentration 1 uM
[6] = 48 h, 10 µM, compound concentration 10 uM

COc1cc(Br)c(S(=O)(=O)Nc2ccc(C(F)(F)F)c(O[C@@H]3CCN(C)C3)c2)cc1OC
Population Fragmented Nuclei (%) [1]: 10% and 4% | Population Healthy Nuclei (%) [1]: 80% and 88% | Population Hoechst High Intensity Objects (%) [1]: 0% | Population Membrane Permeable-Phenotype (%) [1]: 4% and 0% | Population Mitochondria Different-Phenotype (%) [1]: 0% | Population Mitotic Cells (%) [1]: 100% and 46% | Population Normal (%) [1]: 100% | Population Pyknosed Nuclei (%) [1]: 10% and 7% | Population Tubulin-Different-Phenotype (%) [1]: 66% and 89% | Population Apoptotic (%) [2]: 60% and 78% | Population Healthy Nuclei (%) [2]: 67% and 85% | Population Hoechst High Intensity Objects (%) [2]: 0% | Population Membrane Permeable-Phenotype (%) [2]: 4% and 0% | Population Mitochondria Different-Phenotype (%) [2]: 4% and 0% | Population Mitotic Cells (%) [2]: 40% and 21% | Population Normal (%) [2]: 100% | Population Pyknosed Nuclei (%) [2]: 16% and 10% | Population Tubulin-Different-Phenotype (%) [2]: 66% and 59% | Population Apoptotic (%) [3]: 66% and 47% | Population Fragmented Nuclei (%) [3]: 7% and 3% | Population Healthy Nuclei (%) [3]: 85% and 88% | Population Hoechst High Intensity Objects (%) [3]: 0% | Population Membrane Permeable-Phenotype (%) [3]: 0% and 3% | Population Mitochondria Different-Phenotype (%) [3]: 0% | Population Mitotic Cells (%) [3]: 33% and 52% | Population Normal (%) [3]: 100% | Population Pyknosed Nuclei (%) [3]: 7% | Population Tubulin-Different-Phenotype (%) [3]: 77% and 87% | Population Fragmented Nuclei (%) [4]: 8% and 2% | Population Healthy Nuclei (%) [4]: 75% and 85% | Population Hoechst High Intensity Objects (%) [4]: 0% | Population Membrane Permeable-Phenotype (%) [4]: 0% and 2% | Population Mitochondria Different-Phenotype (%) [4]: 3% and 2% | Population Mitotic Cells (%) [4]: 83% and 48% | Population Normal (%) [4]: 100% | Population Pyknosed Nuclei (%) [4]: 16% and 11% | Population Tubulin-Different-Phenotype (%) [4]: 70% and 74% | Population Apoptotic (%) [5]: 30% and 51% | Population Healthy Nuclei (%) [5]: 69% and 89% | Population Hoechst High Intensity Objects (%) [5]: 0% | Population Membrane Permeable-Phenotype (%) [5]: 0% and 1% | Population Mitochondria Different-Phenotype (%) [5]: 0% | Population Mitotic Cells (%) [5]: 69% and 48% | Population Normal (%) [5]: 100% and 99% | Population Pyknosed Nuclei (%) [5]: 14% and 7% | Population Tubulin-Different-Phenotype (%) [5]: 79% and 91% | Population Apoptotic (%) [6]: 57% and 61% | Population Fragmented Nuclei (%) [6]: 9% and 1% | Population Healthy Nuclei (%) [6]: 79% and 91% | Population Hoechst High Intensity Objects (%) [6]: 0% | Population Membrane Permeable-Phenotype (%) [6]: 9% and 1% | Population Mitochondria Different-Phenotype (%) [6]: 5% and 0% | Population Mitotic Cells (%) [6]: 42% and 38% | Population Normal (%) [6]: 100% | Population Pyknosed Nuclei (%) [6]: 10% and 6% | Population Tubulin-Different-Phenotype (%) [6]: 92% and 81%

C[C@@H]1CC[C@@]2(OC1)O[C@H]1[C@@H](O)[C@H]3[C@@H]4CC[C@H]5C[C@@H](O[C@@H]6O[C@H](CO)[C@H](O[C@@H]7O[C@H](CO)C(O)[C@H](O[C@@H]8OC[C@@H](O)[C@H](O)[C@H]8O)[C@H]7O[C@@H]7O[C@H](CO)[C@H](O)[C@H](O[C@@H]8O[C@H](CO)[C@@H](O)[C@H](O)[C@H]8O)[C@H]7O)[C@H](O)[C@H]6O)[C@H](O)C[C@]5(C)[C@H]4CC[C@]3(C)[C@H]1[C@@H]2C (stereo not given in full) [DIGITONIN]
Population Apoptotic (%) [2]: 65% [middle of 4 runs] | Population Healthy Nuclei (%) [2]: 67% and 87% and 86% and 88% | Population Hoechst High Intensity Objects (%) [2]: 0% | Population Membrane Permeable-Phenotype (%) [2]: 0% and 7% and 1% and 3% | Population Mitochondria Different-Phenotype (%) [2]: 0% and 3% | Population Normal (%) [2]: 100% | Population Pyknosed Nuclei (%) [2]: 5% and 3% and 9% | Population Tubulin-Different-Phenotype (%) [2]: 72% and 92% and 85% and 94% | Population Apoptotic (%) [4]: 58% [middle of 4 runs] | Population Healthy Nuclei (%) [4]: 67% and 83% and 85% and 86% | Population Hoechst High Intensity Objects (%) [4]: 0% | Population Membrane Permeable-Phenotype (%) [4]: 0% and 2% and 1% | Population Mitochondria Different-Phenotype (%) [4]: 0% and 2% | Population Normal (%) [4]: 100% | Population Pyknosed Nuclei (%) [4]: 13% and 12% and 9% | Population Tubulin-Different-Phenotype (%) [4]: 65% and 97% and 90% and 96% | Population Apoptotic (%) [6]: 70% and 100% and 62% and 51% | Population Healthy Nuclei (%) [6]: 68% and 75% and 92% and 91% | Population Hoechst High Intensity Objects (%) [6]: 1% and 0% | Population Membrane Permeable-Phenotype (%) [6]: 3% and 1% and 0% | Population Mitochondria Different-Phenotype (%) [6]: 5% and 1% and 0% | Population Normal (%) [6]: 98% and 100% and 99% | Population Pyknosed Nuclei (%) [6]: 13% and 7% and 6% and 5% | Population Tubulin-Different-Phenotype (%) [6]: 84% and 100% and 92% and 97%
